Experiments:
UCHL5 [1] = biological target: T1, UCHL5 (Homo sapiens, UniProt Q9Y5K5); assay: in vitro DUB assay with purified UCHL5 and Ub-rhodamine 110; type: biochemical
T1 sequence (Q9Y5K5 1-329): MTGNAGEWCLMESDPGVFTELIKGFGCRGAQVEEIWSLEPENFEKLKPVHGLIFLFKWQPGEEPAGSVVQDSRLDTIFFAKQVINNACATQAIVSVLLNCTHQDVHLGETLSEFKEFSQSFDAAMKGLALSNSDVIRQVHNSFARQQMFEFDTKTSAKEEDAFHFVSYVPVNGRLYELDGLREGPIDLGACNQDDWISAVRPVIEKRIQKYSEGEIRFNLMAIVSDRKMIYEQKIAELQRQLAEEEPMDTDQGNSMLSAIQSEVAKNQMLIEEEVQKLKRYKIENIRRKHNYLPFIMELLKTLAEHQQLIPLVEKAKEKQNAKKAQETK

UCHL5 [2] = biological target: T1, UCHL5; type: biochemical; details: MDA-MB-231 lysate pre-incubated 30 min, Ub-VS 1 μM
Procedure, shortened: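 Lysate (20 μg protein) was pre-incubated with test compound at RT, then Ub-VS was added for 11 min at RT. After SDS quench and 12% SDS-PAGE, blots were probed for UCHL5 band shift and β-actin. Two independent experiments were run.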

## CC(C(=O)O)c1ccc(C(=O)c2cccc(-c3ccccc3C(=O)O)c2)s1 (stereo not drawn) [TAA1]
UCHL5 [1]; TAA1 vs TA
  improvement of IC50 compared to TA: ca. 33 fold

## Nc1ccc(-c2cn(Cc3cc(C(=O)O)cc(-c4cccc(C(=O)O)c4)c3)nn2)cc1 [TAB2]
UCHL5 [1]; TAB2 vs TAB1
  improved potency versus TAB1: ca. 2.5 fold
UCHL5 [2]
  concentrations inhibiting UCHL5/Ub-VS conjugation: 25 to 50 µM

From PMC7880549 (Bioorganic & medicinal chemistry, 2020)
